Activity calls are given as the source filed them. The rule behind the calls is not given here.
Tests used:
GT1-7 [1] = test: Antiprion activity in human transmissible spongiform encephalopathies agent Fukuoka-1 prion infected mouse GT1-7 cells assessed as inhibition of proteinase K-resistant PrPres accumulation at […] after 3 days by Western blotting analysis; assay type: cell-based
Summary of the method: (§1)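 GT1-7 mouse neuronal cells persistently infected with Fukuoka-1 agent, grown in DMEM with 10% FBS and penicillin G at 37 °C, 5% CO2. Seeded 3 × 10⁵ cells/well; 15 h later given compound diluted from 10 mM DMSO stock (control 0.1% DMSO). Lysate adjusted to 1 mg/mL protein, proteinase K 30 min 37 °C, pelleted, SDS-PAGE, anti-PrP M-20 Western blot. IC50 = 50% PrPres inhibition.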

[2] = Cytotoxicity against human transmissible spongiform encephalopathies agent Fukuoka-1 prion infected mouse GT1-7 cells at 10 uM after 3 days; assay type: cell-based; conditions: gt1-7, 72 h
GT1-7 [3] = test: Antiprion activity in human transmissible spongiform encephalopathies agent Fukuoka-1 prion infected in mouse GT1-7 cells assessed as inhibition of proteinase K-resistant PrPres accumulation at 5 uM after 3 days by Western blot analysis relative to control; assay type: cell-based; summary of the method: as §1
[4] = Antiprion activity in human transmissible spongiform encephalopathies agent Fukuoka-1 prion infected mouse GT1-7 cells assessed as inhibition of proteinase K-resistant PrPres accumulation after 3 days by Western blot analysis; assay type: cell-based; conditions: GT1-7, 72 h; summary of the method: as §1
GT1-7 [5] = test: Ratio of compound IC50 over GJP14 IC50 for human transmissible spongiform encephalopathies agent Fukuoka-1 prion infected in mouse GT1-7 cells; assay type: cell-based
GT1-7 [6] = test: Antiprion activity in human transmissible spongiform encephalopathies agent Fukuoka-1 prion infected mouse GT1-7 cells assessed as inhibition of PrPC expression at 5 uM after 3 days absence of proteinase K digestion; assay type: cell-based
Summary of the method: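 GT1-7 cells persistently infected with Fukuoka-1 agent, seeded 3 × 10⁵ cells/well. Compound from 10 mM DMSO stock added 15 h after seeding (vehicle 0.1% DMSO). Lysates adjusted to 1 mg/mL total protein (BCA). Run without proteinase K digestion, so PrPC is read by Western blot with M-20 anti-PrP antibody.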

Mus musculus = organism: Mus musculus; test: Antiprion activity in scrapie infected mouse ScN2a-3-Ch cells assessed as inhibition of proteinase K-resistant PrPres accumulation at 5 uM after 3 days by Western blot analysis relative to control
Summary of the method: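 Scrapie-infected ScN2a-3-Ch cells seeded at about 1 × 10⁵ cells/well and handled as in the GT1-7 assay. Compound diluted from 10 mM DMSO stock, with 0.1% DMSO control. Lysate protein adjusted to 1 mg/mL, then proteinase K digestion 30 min at 37 °C. Pellet analysed by Western blot for PrPres, expressed relative to control.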

SMILES | inhibition (GT1-7 [1]) | further results
OC(CNCc1cccnc1)Cn1c2c(c3ccccc31)CCCC2 (centres undefined) | Active | 
OC(CN1CCCCC1)Cn1ccc2ccccc21 (centres undefined) | inactive | 
OC(CN1CCCCC1)Cn1ccc2c1CCCC2 (centres undefined) | inactive | 
COc1ccc(CNCC(O)Cn2c3c(c4ccccc42)CCCC3)cc1 (centres undefined) |  | Activity [2]: Toxic; inhibition (GT1-7 [3]): 23%
OC(CNCc1cc(F)ccc1F)Cn1c2c(c3ccccc31)CCCC2 (centres undefined) | Active | 
OC(CN1CCCCC1)Cn1c2c(c3ccccc31)CCCC2 (centres undefined) | Active | 
O[C@@H](CNCc1ccccc1F)Cn1c2c(c3ccccc31)CCCC2 |  | IC50 [4]: 1.11 µM; Ratio IC50 (GT1-7 [5]): 8; inhibition (GT1-7 [6]): inactive; inhibition (Mus musculus): Active
OC(CNCc1ccc(F)cc1)Cn1c2c(c3ccccc31)CCCC2 (centres undefined) | Active | 
CCCCNCC(O)Cn1c2c(c3ccccc31)CCCC2 (centres undefined) | Active | 
OC(CNCc1ccc(F)cc1F)Cn1c2c(c3ccccc31)CCCC2 (centres undefined) | Active | 
OC(CNCc1ccccc1Br)Cn1c2c(c3ccccc31)CCCC2 (centres undefined) | Active | 
Cc1cccc(CNCC(O)Cn2c3c(c4ccccc42)CCCC3)c1 (centres undefined) | Active | 
COc1ccccc1CNCC(O)Cn1c2c(c3ccccc31)CCCC2 (centres undefined) | Active | 
Cc1ccccc1CNCC(O)Cn1c2c(c3ccccc31)CCCC2 (centres undefined) | Active | 
OC(CNCc1ccccn1)Cn1c2c(c3ccccc31)CCCC2 (centres undefined) | Active | 
c1ccc2c3c([nH]c2c1)CCCC3 | inactive | 
OC(CNCc1ccccc1)Cn1c2c(c3ccccc31)CCCC2 (centres undefined) | Active | inhibition (GT1-7 [3]): 28%
OC(CNCc1c(F)cccc1F)Cn1c2c(c3ccccc31)CCCC2 (centres undefined) | Active | 
OC(CNCc1ccc(Cl)cc1)Cn1c2c(c3ccccc31)CCCC2 (centres undefined) |  | Activity [2]: Toxic; inhibition (GT1-7 [3]): 18%
OC(CNCc1ccccc1F)Cn1c2c(c3ccccc31)CCCC2 (centres undefined) | Active | 
Cc1ccc2c(c1)c1c(n2CC(O)CN2CCCCC2)C(=O)CCC1 (centres undefined) |  | IC50 [4]: 8.54 µM

SMILES | inhibition (GT1-7 [1]) | further results
OC(CN1CCCCC1)Cn1cccc1 (centres undefined) | inactive | 
OC(CNCc1cccc(F)c1)Cn1c2c(c3ccccc31)CCCC2 (centres undefined) | Active | 
OC(CNCc1ccccc1Cl)Cn1c2c(c3ccccc31)CCCC2 (centres undefined) | Active | 
OC(CNCc1cccc(Br)c1)Cn1c2c(c3ccccc31)CCCC2 (centres undefined) | Active | 
COc1cccc(CNCC(O)Cn2c3c(c4ccccc42)CCCC3)c1 (centres undefined) |  | Activity [2]: Toxic; inhibition (GT1-7 [3]): 21%
OC(CNCc1ccccc1C(F)(F)F)Cn1c2c(c3ccccc31)CCCC2 (centres undefined) | Active | 
OC(CNCc1cccc(Cl)c1)Cn1c2c(c3ccccc31)CCCC2 (centres undefined) | Active | 
OC(CNCc1cccc(C(F)(F)F)c1)Cn1c2c(c3ccccc31)CCCC2 (centres undefined) |  | Activity [2]: Toxic; inhibition (GT1-7 [3]): 40%
OC(CN1CCOCC1)Cn1c2c(c3ccccc31)CCCC2 (centres undefined) | Active | 
OC(CNCc1ccc(C(F)(F)F)cc1)Cn1c2c(c3ccccc31)CCCC2 (centres undefined) | Active | 
OC(CN1CCCCC1)Cn1c2ccccc2c2ccccc21 (centres undefined) | Active | 
OC(CNCc1ccc(Br)cc1)Cn1c2c(c3ccccc31)CCCC2 (centres undefined) |  | Activity [2]: Toxic; inhibition (GT1-7 [3]): 25%
OC(CNCc1cccc2ccccc12)Cn1c2c(c3ccccc31)CCCC2 (centres undefined) | Active | 
O[C@H](CNCc1ccccc1F)Cn1c2c(c3ccccc31)CCCC2 |  | IC50 [4]: 2.23 µM
OC(CNc1ccccc1)Cn1c2c(c3ccccc31)CCCC2 (centres undefined) | inactive | 
OC(CNC1CCCC1)Cn1c2c(c3ccccc31)CCCC2 (centres undefined) | Active | 
OC(CNCc1c(Cl)cccc1Cl)Cn1c2c(c3ccccc31)CCCC2 (centres undefined) | Active | 
OC(CNCc1ccncc1)Cn1c2c(c3ccccc31)CCCC2 (centres undefined) | Active | 
Cc1ccc(CNCC(O)Cn2c3c(c4ccccc42)CCCC3)cc1 (centres undefined) |  | Activity [2]: Toxic; inhibition (GT1-7 [3]): 32%
CC(C)(NCC(O)Cn1c2c(c3ccccc31)CCCC2)c1ccccc1 (centres undefined) |  | Activity [2]: Toxic; inhibition (GT1-7 [3]): 34%
O=C(CN1CCCC1)Nc1ccc(Cc2ccc(NC(=O)CN3CCCC3)cc2)cc1 |  | IC50 [4]: 1.4 µM; inhibition (GT1-7 [3]): 34%

Reference: ChEMBL document CHEMBL1909516, “Synthesis of 9-substituted 2,3,4,9-tetrahydro-1H-carbazole derivatives and evaluation of their anti-prion activity in TSE-infected cells” (Eur J Med Chem, 2011)
